The results in this text go back to ChEMBL document CHEMBL5512639, “Insights from structure-activity relationships and the binding mode of peptidic α-ketoamide inhibitors of the malaria drug target subtilisin-like SUB1” (Eur J Med Chem, 2024).

Usually IC50 stands for the concentration that gives 50% inhibition. One may read the inhibition as the drop in the measured response relative to a control, in per cent. As a reminder, the ΔTm is the shift of the melting midpoint relative to a reference.

The nature of data set [1]: Inhibition of porcine Pancreas elastase using Nalpha-succinyl-Ala-Ala-Ala-p-nitroanilide preincubated with compound for 15 mins followed by substrate addition and measured after 1 hr. Details: species or system Sus scrofa. The method in brief:
(§1)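 Enzyme in 100 mM Tris-HCl pH 8.0, 20 mM CaCl2: trypsin 5 μg/mL, chymotrypsin 0.5 μg/mL or elastase 5 μg/mL. Mixed with compound (2 μL of 10 mM stock into 98 μL) and preincubated 15 min. p-Nitroanilide substrate then added to 1 mM final. Absorbance at 405 nm followed for 1 h; DMSO and 2 mM PMSF as controls; triplicate.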

The nature of data set [2]: Selectivity ratio, ratio of IC50 for porcine Pancreas elastase to IC50 for Plasmodium falciparum SUB1.
Data set [3] in a line: Inhibition of elastase (unknown origin). Details: species or system Homo sapiens.
Data set [4] deals with Subtilisin-like protease 1 (Plasmodium vivax). Nature of the data set: Binding affinity to Plasmodium vivax SUB1 using Dabsyl-KLVGADDV-SLA-EDANS as substrate using catalytic domain assessed as bound half life by jump dilution assay.
Data set [5] has as its target T1, Subtilisin-like protease 1 (Plasmodium falciparum, UniProt O61142).
T1 sequence (O61142 whole entry): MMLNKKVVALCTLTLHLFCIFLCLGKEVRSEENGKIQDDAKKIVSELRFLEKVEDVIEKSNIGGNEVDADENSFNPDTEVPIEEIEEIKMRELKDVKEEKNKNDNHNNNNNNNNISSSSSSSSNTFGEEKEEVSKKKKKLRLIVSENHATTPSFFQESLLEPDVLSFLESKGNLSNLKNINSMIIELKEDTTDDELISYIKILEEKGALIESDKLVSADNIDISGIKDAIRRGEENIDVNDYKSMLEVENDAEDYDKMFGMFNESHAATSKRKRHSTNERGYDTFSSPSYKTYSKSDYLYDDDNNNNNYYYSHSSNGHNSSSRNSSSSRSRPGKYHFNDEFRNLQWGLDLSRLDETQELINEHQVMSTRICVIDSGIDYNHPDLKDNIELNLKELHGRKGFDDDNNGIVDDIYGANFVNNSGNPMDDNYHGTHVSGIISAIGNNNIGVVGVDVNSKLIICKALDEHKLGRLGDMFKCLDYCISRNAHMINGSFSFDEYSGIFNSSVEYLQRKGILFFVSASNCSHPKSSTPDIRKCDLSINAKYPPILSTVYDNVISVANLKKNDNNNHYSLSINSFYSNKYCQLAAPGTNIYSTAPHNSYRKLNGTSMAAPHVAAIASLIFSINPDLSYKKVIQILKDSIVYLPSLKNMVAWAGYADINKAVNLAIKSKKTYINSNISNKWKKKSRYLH
Nature of the data set: Inhibition of full length recombinant Plasmodium falciparum SUB1 using Dabsyl-KLVSADNIDIS-EDANS as substrate measured every 2 mins for 1 hr by FRET assay.

The test system of data set [6] is Subtilisin-like protease 1 (Plasmodium vivax). The data set can be described thus: Binding affinity to Plasmodium vivax SUB1 using Dabsyl-KLVGADDV-SLA-EDANS as substrate using catalytic domain assessed as dissociation constant (Koff) by jump dilution assay.
The test system of data set [7] is Plasmodium falciparum. Nature of the data set: Antiparasitic activity against Plasmodium falciparum infected in human Erythrocyte assessed as inhibition of merozoite egress from human Erythrocyte at 100 uM measured for 8 hrs by flow cytometry analysis relative to control. In kind it is functional. The method in brief:
(§2)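 P. falciparum cultured in human RBCs, RPMI 1640 with 25 mM HEPES, 2.5% Albumax II, 100 μM hypoxanthine, 37 °C, 5% O2/5% CO2. Sorbitol-synchronized, plasmion-enriched late schizonts at 2% hematocrit, 1% parasitemia exposed to compound for 8 h. Fixed in glutaraldehyde, permeabilized, RNase-treated, stained with YOYO-1. Ring parasitemia by flow cytometry (100,000 events) vs DMSO. Triplicate; IC50 from 16 concentrations, 180 to 0.8 μM.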

The nature of data set [8]: Metabolic stability in human serum measured after 24 hrs by LC-MS analysis. The note with it: read-out: Stability. Type of data set: ADME, cell-free. The method in brief:
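Pooled human serum prewarmed 20 min at 37 °C; peptide added to 0.6 mM final. Aliquots taken over 0-24 h and proteins precipitated with MeCN/H2O/formic acid. Supernatant lyophilized and analysed by LC-SWATH-MS. Intact peak area expressed as % of the 0 h value. Two independent experiments in duplicate, mean ± SEM.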

Data set [9] deals with Subtilisin-like protease 1 (Plasmodium vivax). The data set can be described thus: Binding affinity to Plasmodium vivax SUB1 catalytic domain assessed as thermal stabilization by measuring change in melting temperature by differential scanning fluorimetry.
Data set [10] is described as follows: Selectivity ratio of IC50 for inhibition of full length recombinant Plasmodium vivax SUB1 expressed in Drosophila S2 cells using Dabsyl-KLVGADDV-SLA-EDANS as substrate to IC50 for inhibition of full length recombinant Plasmodium falciparum SUB1 using Dabsyl-KLVSADNIDIS-EDANS as substrate.
A further data set is filed under the species Bos taurus. Nature of the data set: Inhibition of bovine Pancreas chymotrypsin using Nalpha-succinyl-Ala-Ala-Pro-phe-p-nitroanilide preincubated with compound for 15 mins followed by substrate addition and measured after 1 hr. The note with it: time 75.0 min. The method in brief: as §1
For data set [11], the species on record is Sus scrofa. The data set can be described thus: Inhibition of porcine Pancreas elastase using Nalpha-succinyl-Ala-Ala-Ala-p-nitroanilide preincubated with compound for 15 mins followed by substrate addition and measured after 1 hr relative to control. The note with it: time 75.0 min. In outline:
as §1

The species entered for data set [12] is Sus scrofa. Nature of the data set: Inhibition of porcine Pancreas trypsin using Nalpha-benzoyl-L-arginine-p-nitroanilide hydrochloride preincubated with compound for 15 mins followed by substrate addition and measured after 1 hr. The note with it: time 75.0 min. In outline:
as §1

Data set [13] in a line: Inhibition of full length recombinant Plasmodium vivax SUB1 expressed in Drosophila S2 cells using Dabsyl-KLVGADDV-SLA-EDANS as substrate measured every 2 mins for 1 hr by FRET assay.
Data set [14] can be described thus: Selectivity ratio, ratio of IC50 for porcine Pancreas elastase to IC50 for Plasmodium vivax SUB1.
Data set [15] deals with Plasmodium falciparum. Nature of the data set: Antiparasitic activity against Plasmodium falciparum infected in human Erythrocyte assessed as inhibition of merozoite egress from human Erythrocyte measured for 8 hrs by flow cytometry analysis. In kind it is functional, organism-based. In outline: as §2
In general terms: A flow cytometer gives signals particle by particle.

For data set [16], the system named is Plasmodium falciparum. Nature of the data set: Antiparasitic activity against synchronous parasite Plasmodium falciparum infected in human Erythrocyte at 25 uM incubated for 28 hrs followed by compound washout and measured after 38 hrs. In kind it is functional. In outline: (§3)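 Trophogony off-target check: synchronous 0-3 h post-invasion rings (2% hematocrit, 1% parasitemia) exposed to compound or matched DMSO (1% or 0.25% final) for 28 h. Cells then washed and recultured without compound for 38 h. Parasitemia read by YOYO-1 flow cytometry; growth inhibition expressed relative to DMSO.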

Data set [17] concerns Plasmodium falciparum. Nature of the data set: Antiparasitic activity against synchronous parasite Plasmodium falciparum infected in human Erythrocyte at 100 uM incubated for 28 hrs followed by compound washout and measured after 38 hrs. In kind it is functional. In outline: as §3
Data set [18] concerns Plasmodium falciparum. Nature of the data set: Antiparasitic activity against Plasmodium falciparum infected in human Erythrocyte assessed as inhibition of merozoite egress from human Erythrocyte at 25 uM measured for 8 hrs by flow cytometry analysis relative to control. Type of data set: functional. In outline: as §2
A short description of data set [19]: Selectivity index, ratio of INH for antiparasitic activity against Plasmodium falciparum infected in human Erythrocyte assessed as inhibition of merozoite egress from human Erythrocyte at 25 uM to INH for antiparasitic activity against synchronous parasite Plasmodium falciparum infected in human Erythrocyte at 25 uM. In kind it is functional. In outline:
(§4)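 SI = 1 − (% trophogony inhibition / % T0-T8 egress inhibition), each at the same concentration. Trophogony arm: 0-3 h rings, 28 h exposure, washout, 38 h regrowth. Egress arm: late schizonts, 8 h exposure. Both read as parasitemia by flow cytometry vs DMSO.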

Data set [20] in a line: Selectivity index, ratio of INH for antiparasitic activity against Plasmodium falciparum infected in human Erythrocyte assessed as inhibition of merozoite egress from human Erythrocyte at 100 uM to INH for antiparasitic activity against synchronous parasite Plasmodium falciparum infected in human Erythrocyte at 100 uM. In kind it is functional. The method in brief: as §4

The structures appear in SMILES notation. The source made the active and inactive calls. The calls are words filed in the database; no cut-off is given here. Numbered stars: 1 amine (or outer) side, 2 acyl side, 3 side chain; on linkers, the order of the positions; unused ones are H or OH. Square brackets hold non-standard residues; d marks the D form. Peptide text beside a SMILES is read from it. Gly(cPent) = N[C@H](C(=O)O)C1CCCC1; X1 = C[C@H](N[*:1])C(=O)C(=O)[*:2]

`C=CCOC(=O)CC[C@H](NC(=O)[C@H](CC(=O)O)NC(=O)C(=O)[C@H](C)NC(=O)[C@H](C)NC(=O)[C@@H](NC(=O)[C@@H](NC(C)=O)C1CCCC1)[C@@H](C)O)C(N)=O`: the IC50 in data set [1] was 36000 nM; in [3], 820 nM; in [5] it was 570 nM; in data set [13], 50 nM. Moreover, the Ratio IC50 in data set [2] came out at 63; in data set [10], 9; in data set [14] it was 720. Also, the T1/2 in data set [4] was 30 min. Also, the K in [6] came to 0.023 min⁻¹. Moreover, the inhibition at 100 µM in the data set with Plasmodium falciparum [7] amounted to 37%. Moreover, the remaining at 24 h in [8] is roughly 95%. Also, the ΔTm in data set [9] is 14.3 °C. The inhibition entry in the data set filed under Bos taurus and in the data set listed under Sus scrofa [12] was “inactive” each time. Further, in the data set filed under Sus scrofa [11], the inhibition result is “Active”.

Regarding `CC(=O)N[C@H](C(=O)N[C@H](C(=O)N[C@@H](C)C(=O)N[C@@H](C)C(=O)C(=O)N[C@@H](CC(=O)O)C(=O)N[C@H](C(N)=O)C1CCCC1)[C@@H](C)O)C1CCCC1` (Ac-[Gly(cPent)]TA[X1]D[Gly(cPent)]-NH2), the IC50 in the data set with Plasmodium falciparum [15] stood at 22600 nM; in [5], 10 nM; in data set [13], 12 nM. The Activity with Plasmodium falciparum [16] is on record as 0%; in the data set with Plasmodium falciparum [17] it was 6%. Besides, in the data set with Plasmodium falciparum [18], the inhibition at 25 µM worked out at 60%. The inhibition at 100 µM with Plasmodium falciparum [7] worked out at 100%. Further, the “Selectivity Index” value in data set [19] stood at 1; in data set [20], 0.94. Moreover, in data set [9], the ΔTm came out at 12.7 °C.
